Experimental data reported in ChEMBL document CHEMBL4689842, “EUbOPEN Chemogenomics Library wave 1” (2021).
Values joined by “and” are separate entries in the source; they are usually repeats but may differ in a detail not shown here. Identical values can stand only once.

Tested on: Fibroblast
Assay: Multiplex assay against human fibroblast
Format: toxicity, cell-based
Outline: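 Imaging took place on a CQ1 microscope at 37°C and 5% CO2 once compound had been added to live cells stained at seeding with Hoechst33342, BioTracker Green Microtubule Cytoskeleton Dye, MitoTracker Red and Annexin V Alexa Fluor 680. CellPathfinder machine-learning gating classed cells as Hoechst high-intensity objects or normal cells, classed normal cells as having healthy, pyknosed or fragmented nuclei, and classed pyknosed cells as mitotic or apoptotic. Tubulin, mitochondrial-mass and membrane-permeability phenotypes are per cents of the healthy-nucleus cells.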

[1] = 12 h, 1 µM, compound concentration 1 uM, replicate 1
[2] = 12 h, 1 µM, compound concentration 1 uM, replicate 2
[3] = 12 h, 10 µM, compound concentration 10 uM, replicate 1
[4] = 12 h, 10 µM, compound concentration 10 uM, replicate 2
[5] = 24 h, 1 µM, compound concentration 1 uM, replicate 1
[6] = 24 h, 1 µM, compound concentration 1 uM, replicate 2
[7] = 24 h, 10 µM, compound concentration 10 uM, replicate 1
[8] = 24 h, 10 µM, compound concentration 10 uM, replicate 2

Compound: O=C(Nc1cccnn1)N1CCC(=Cc2cccc(Oc3ccc(C(F)(F)F)cn3)c2)CC1
- Population Apoptotic (%) [1]: 59%
- Population Fragmented Nuclei (%) [1]: 24%
- Population Healthy Nuclei (%) [1]: 56%
- Population Hoechst High Intensity Objects (%) [1]: 10%
- Population Membrane Permeable-Phenotype (%) [1]: 20%
- Population Mitochondria Different-Phenotype (%) [1]: 10%
- Population Normal (%) [1]: 89%
- Population Pyknosed Nuclei (%) [1]: 18%
- Population Tubulin-Different-Phenotype (%) [1]: 28%
- Total Cell Count [1]: 217
- Population Apoptotic (%) [2]: 60%
- Population Fragmented Nuclei (%) [2]: 71%
- Population Healthy Nuclei (%) [2]: 17%
- Population Hoechst High Intensity Objects (%) [2]: 44%
- Population Membrane Permeable-Phenotype (%) [2]: 25%
- Population Mitochondria Different-Phenotype (%) [2]: 0%
- Population Mitotic Cells (%) [2]: 40%
- Population Normal (%) [2]: 55%
- Population Pyknosed Nuclei (%) [2]: 10%
- Population Tubulin-Different-Phenotype (%) [2]: 25%
- Total Cell Count [2]: 83
- Population Apoptotic (%) [3]: 73%
- Population Fragmented Nuclei (%) [3]: 34%
- Population Healthy Nuclei (%) [3]: 52%
- Population Hoechst High Intensity Objects (%) [3]: 14%
- Population Membrane Permeable-Phenotype (%) [3]: 6%
- Population Mitochondria Different-Phenotype (%) [3]: 5%
- Population Mitotic Cells (%) [3]: 26%
- Population Normal (%) [3]: 85%
- Population Pyknosed Nuclei (%) [3]: 13%
- Population Tubulin-Different-Phenotype (%) [3]: 7%
- Total Cell Count [3]: 170
- Population Apoptotic (%) [4]: 25%
- Population Fragmented Nuclei (%) [4]: 50%
- Population Healthy Nuclei (%) [4]: 37%
- Population Hoechst High Intensity Objects (%) [4]: 24%
- Population Membrane Permeable-Phenotype (%) [4]: 12%
- Population Mitochondria Different-Phenotype (%) [4]: 12%
- Population Mitotic Cells (%) [4]: 75%
- Population Normal (%) [4]: 75%
- Population Pyknosed Nuclei (%) [4]: 12%
- Population Tubulin-Different-Phenotype (%) [4]: 4%
- Total Cell Count [4]: 85
- Population Apoptotic (%) [5]: 72%
- Population Fragmented Nuclei (%) [5]: 28%
- Population Healthy Nuclei (%) [5]: 58%
- Population Hoechst High Intensity Objects (%) [5]: 6%
- Population Membrane Permeable-Phenotype (%) [5]: 9%
- Population Mitochondria Different-Phenotype (%) [5]: 12%
- Population Mitotic Cells (%) [5]: 27%
- Population Normal (%) [5]: 93%
- Population Pyknosed Nuclei (%) [5]: 13%
- Population Tubulin-Different-Phenotype (%) [5]: 27%
- Total Cell Count [5]: 238
- Population Apoptotic (%) [6]: 60%
- Population Fragmented Nuclei (%) [6]: 60%
- Population Healthy Nuclei (%) [6]: 28%
- Population Hoechst High Intensity Objects (%) [6]: 42%
- Population Membrane Permeable-Phenotype (%) [6]: 23%
- Population Mitochondria Different-Phenotype (%) [6]: 23%
- Population Mitotic Cells (%) [6]: 40%
- Population Normal (%) [6]: 57%
- Population Pyknosed Nuclei (%) [6]: 11%
- Population Tubulin-Different-Phenotype (%) [6]: 38%
- Total Cell Count [6]: 78
- Population Apoptotic (%) [7]: 65%
- Population Fragmented Nuclei (%) [7]: 28%
- Population Healthy Nuclei (%) [7]: 57%
- Population Hoechst High Intensity Objects (%) [7]: 18%
- Population Membrane Permeable-Phenotype (%) [7]: 1%
- Population Mitochondria Different-Phenotype (%) [7]: 2%
- Population Mitotic Cells (%) [7]: 35%
- Population Normal (%) [7]: 81%
- Population Pyknosed Nuclei (%) [7]: 13%
- Population Tubulin-Different-Phenotype (%) [7]: 2%
- Total Cell Count [7]: 179
- Population Apoptotic (%) [8]: 33%
- Population Fragmented Nuclei (%) [8]: 51%
- Population Healthy Nuclei (%) [8]: 38%
- Population Hoechst High Intensity Objects (%) [8]: 23%
- Population Membrane Permeable-Phenotype (%) [8]: 12%
- Population Mitochondria Different-Phenotype (%) [8]: 8%
- Population Mitotic Cells (%) [8]: 66%
- Population Normal (%) [8]: 76%
- Population Pyknosed Nuclei (%) [8]: 9%
- Population Tubulin-Different-Phenotype (%) [8]: 20%
- Total Cell Count [8]: 81

Compound: CN([C@@H](Cc1ccc(OS(=O)(=O)c2cccc3cnccc23)cc1)C(=O)N1CCN(c2ccccc2)CC1)S(=O)(=O)c1cccc2cnccc12
- Population Apoptotic (%) [1]: 54% and 75%
- Population Fragmented Nuclei (%) [1]: 29%
- Population Healthy Nuclei (%) [1]: 56% and 53%
- Population Hoechst High Intensity Objects (%) [1]: 8% and 14%
- Population Membrane Permeable-Phenotype (%) [1]: 45%
- Population Mitotic Cells (%) [1]: 45% and 25%
- Population Normal (%) [1]: 91% and 85%
- Population Pyknosed Nuclei (%) [1]: 13% and 17%
- Population Tubulin-Different-Phenotype (%) [1]: 57% and 69%
- Total Cell Count [1]: 348 and 189
- Population Apoptotic (%) [2]: 50% and 80%
- Population Fragmented Nuclei (%) [2]: 53% and 70%
- Population Healthy Nuclei (%) [2]: 39% and 14%
- Population Hoechst High Intensity Objects (%) [2]: 30% and 41%
- Population Mitochondria Different-Phenotype (%) [2]: 39% and 60%
- Population Mitotic Cells (%) [2]: 50% and 20%
- Population Normal (%) [2]: 69% and 58%
- Population Pyknosed Nuclei (%) [2]: 6% and 14%
- Population Tubulin-Different-Phenotype (%) [2]: 82% and 80%
- Total Cell Count [2]: 84 and 58
- Population Apoptotic (%) [5]: 66% and 59%
- Population Fragmented Nuclei (%) [5]: 23% and 30%
- Population Healthy Nuclei (%) [5]: 61% and 59%
- Population Hoechst High Intensity Objects (%) [5]: 15% and 13%
- Population Membrane Permeable-Phenotype (%) [5]: 30% and 21%
- Population Mitotic Cells (%) [5]: 33% and 40%
- Population Normal (%) [5]: 84% and 86%
- Population Pyknosed Nuclei (%) [5]: 15% and 10%
- Population Tubulin-Different-Phenotype (%) [5]: 70% and 47%
- Total Cell Count [5]: 184 and 365
- Population Fragmented Nuclei (%) [6]: 76% and 52%
- Population Healthy Nuclei (%) [6]: 14% and 38%
- Population Hoechst High Intensity Objects (%) [6]: 33% and 25%
- Population Membrane Permeable-Phenotype (%) [6]: 40% and 25%
- Population Mitochondria Different-Phenotype (%) [6]: 40% and 33%
- Population Normal (%) [6]: 66% and 74%
- Population Pyknosed Nuclei (%) [6]: 8% and 9%
- Population Tubulin-Different-Phenotype (%) [6]: 60% and 91%
- Total Cell Count [6]: 51 and 85

Compound: CCCS(=O)(=O)Nc1ccc(F)c(C(=O)c2c[nH]c3ncc(Cl)cc23)c1F [PLX-4720]
- Population Apoptotic (%) [1]: 55%
- Population Fragmented Nuclei (%) [1]: 20%
- Population Healthy Nuclei (%) [1]: 62%
- Population Hoechst High Intensity Objects (%) [1]: 10%
- Population Membrane Permeable-Phenotype (%) [1]: 5%
- Population Mitochondria Different-Phenotype (%) [1]: 6%
- Population Mitotic Cells (%) [1]: 44%
- Population Normal (%) [1]: 89%
- Population Pyknosed Nuclei (%) [1]: 17%
- Population Tubulin-Different-Phenotype (%) [1]: 14%
- Total Cell Count [1]: 234
- Population Apoptotic (%) [2]: 28%
- Population Fragmented Nuclei (%) [2]: 56%
- Population Healthy Nuclei (%) [2]: 31%
- Population Hoechst High Intensity Objects (%) [2]: 29%
- Population Membrane Permeable-Phenotype (%) [2]: 22%
- Population Mitochondria Different-Phenotype (%) [2]: 11%
- Population Mitotic Cells (%) [2]: 71%
- Population Normal (%) [2]: 70%
- Population Pyknosed Nuclei (%) [2]: 12%
- Population Tubulin-Different-Phenotype (%) [2]: 27%
- Total Cell Count [2]: 81
- Population Apoptotic (%) [3]: 65%
- Population Fragmented Nuclei (%) [3]: 23%
- Population Healthy Nuclei (%) [3]: 63%
- Population Hoechst High Intensity Objects (%) [3]: 13%
- Population Membrane Permeable-Phenotype (%) [3]: 3%
- Population Mitotic Cells (%) [3]: 34%
- Population Normal (%) [3]: 86%
- Population Pyknosed Nuclei (%) [3]: 13%
- Population Tubulin-Different-Phenotype (%) [3]: 5%
- Total Cell Count [3]: 254
- Population Apoptotic (%) [4]: 60%
- Population Fragmented Nuclei (%) [4]: 65%
- Population Healthy Nuclei (%) [4]: 26%
- Population Hoechst High Intensity Objects (%) [4]: 36%
- Population Membrane Permeable-Phenotype (%) [4]: 6%
- Population Mitochondria Different-Phenotype (%) [4]: 6%
- Population Mitotic Cells (%) [4]: 40%
- Population Normal (%) [4]: 63%
- Population Pyknosed Nuclei (%) [4]: 8%
- Population Tubulin-Different-Phenotype (%) [4]: 0%
- Total Cell Count [4]: 95
- Population Apoptotic (%) [5]: 53%
- Population Fragmented Nuclei (%) [5]: 25%
- Population Healthy Nuclei (%) [5]: 61%
- Population Hoechst High Intensity Objects (%) [5]: 11%
- Population Membrane Permeable-Phenotype (%) [5]: 7%
- Population Mitochondria Different-Phenotype (%) [5]: 10%
- Population Mitotic Cells (%) [5]: 46%
- Population Normal (%) [5]: 88%
- Population Pyknosed Nuclei (%) [5]: 12%
- Population Tubulin-Different-Phenotype (%) [5]: 22%
- Total Cell Count [5]: 249
- Population Apoptotic (%) [6]: 25%
- Population Fragmented Nuclei (%) [6]: 47%
- Population Healthy Nuclei (%) [6]: 34%
- Population Hoechst High Intensity Objects (%) [6]: 40%
- Population Membrane Permeable-Phenotype (%) [6]: 13%
- Population Mitochondria Different-Phenotype (%) [6]: 6%
- Population Mitotic Cells (%) [6]: 75%
- Population Normal (%) [6]: 59%
- Population Pyknosed Nuclei (%) [6]: 18%
- Population Tubulin-Different-Phenotype (%) [6]: 13%
- Total Cell Count [6]: 74
- Population Apoptotic (%) [7]: 70%
- Population Fragmented Nuclei (%) [7]: 23%
- Population Healthy Nuclei (%) [7]: 63%
- Population Hoechst High Intensity Objects (%) [7]: 18%
- Population Membrane Permeable-Phenotype (%) [7]: 3%
- Population Mitochondria Different-Phenotype (%) [7]: 4%
- Population Mitotic Cells (%) [7]: 29%
- Population Normal (%) [7]: 81%
- Population Pyknosed Nuclei (%) [7]: 12%
- Population Tubulin-Different-Phenotype (%) [7]: 1%
- Total Cell Count [7]: 271
- Population Apoptotic (%) [8]: 50%
- Population Fragmented Nuclei (%) [8]: 64%
- Population Healthy Nuclei (%) [8]: 29%
- Population Hoechst High Intensity Objects (%) [8]: 31%
- Population Membrane Permeable-Phenotype (%) [8]: 10%
- Population Mitochondria Different-Phenotype (%) [8]: 10%
- Population Mitotic Cells (%) [8]: 50%
- Population Normal (%) [8]: 68%
- Population Pyknosed Nuclei (%) [8]: 5%
- Population Tubulin-Different-Phenotype (%) [8]: 10%
- Total Cell Count [8]: 98
